Measurements as given in ChEMBL document CHEMBL1141719, “Naphthylphenstatins as tubulin ligands: synthesis and biological evaluation” (Bioorg Med Chem, 2008).
Where “and” joins values, the source holds several entries; their conditions need not be identical. Equal values may be shown once.

Columns and labels:
Bos taurus [1] = organism: Bos taurus; experiment: Inhibition of calf brain tubulin polymerization at 20 uM relative to control
In short: (§1)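 Calf brain microtubule protein was purified by two cycles of temperature-dependent assembly/disassembly. Assay used 1.0 mg/mL MTP in 0.1 M MES, 1 mM EGTA, 1 mM MgCl2, 1 mM β-ME, 1.5 mM GTP, pH 6.7, with 4% DMSO. Ligand was preincubated 30 min at 20 °C, then 10 min on ice, and assembly started by shift from 4 °C to 37 °C. Turbidity was followed against a no-ligand control. Inhibition is percent of control, mean of at least three experiments.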

Bos taurus [2] = organism: Bos taurus; experiment: Inhibition of calf brain tubulin polymerization at 30 uM relative to control; in short: as §1
HeLa = experiment: Cytotoxicity against human HeLa cells after 72 hrs by XTT assay; assay type: functional, cell-based
In short: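 HeLa (1.5 × 10³/well), HT-29 (3 × 10³/well) or A-549 (5 × 10³/well) cells seeded in 100 µL and allowed to attach for 24 h at 37 °C, 5% CO₂. Compounds at a range of concentrations for 72 h. Then XTT/PMS reagent added for 4 h, with absorbance read at 490 nm (reference 655 nm). IC50 is the concentration giving 50% inhibition of proliferation, mean of at least six experiments.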

A549 = experiment: Cytotoxicity against human A549 cells after 72 hrs by XTT assay; assay type: functional, cell-based
HT-29 = experiment: Cytotoxicity against human HT-29 cells after 72 hrs by XTT assay; assay type: functional, cell-based
[3] = Inhibition of calf brain tubulin polymerization relative to control; parameters: species or system Bos taurus; in short: as §1
Bos taurus [4] = organism: Bos taurus; experiment: Inhibition of calf brain tubulin polymerization at 40 uM relative to control; in short: as §1

Row | inhibition (Bos taurus [1]) | Structure (SMILES) | IC50 (HeLa; Homo sapiens, HeLa, 72 h) [µM] | IC50 (A549; a549) | IC50 (HT-29; Homo sapiens, HT-29, 72 h) [µM] | further results
1 | 10% | COc1cc(/C(=N\OC(C)=O)c2ccc3ccccc3c2)cc(OC)c1OC |  |  |  | 
2 |  | COc1cc(/C(=N/NC(C)=O)c2ccc3ccccc3c2)cc(OC)c1OC | 10 | > 10 µM | 10 | inhibition (Bos taurus [2]): 35%; IC50 (HeLa; hela): > 10 µM; IC50 (A549; Homo sapiens, A549, 72 h): 10 µM; IC50 (HT-29; ht-29): > 10 µM
3 | 38% | COc1cc(/C(=N/OC(C)=O)c2ccc3ccccc3c2)cc(OC)c1OC | 0.001 |  | 1 | 
4 |  | COc1cc(/C(=N/O)c2ccc3ccccc3c2)cc(OC)c1OC | 1.5 | > 10 µM | 1.8 | inhibition (Bos taurus [2]): 0%; IC50 (A549; Homo sapiens, A549, 72 h): 10 µM
5 | 26% | COc1ccc(C(OC(C)=O)c2ccc3ccccc3c2)c(OC)c1OC (stereo unspecified) | 2.7 |  |  | IC50 (A549; Homo sapiens, A549, 72 h): 10 µM
6 |  | COc1ccc(C(=O)c2cc(OC)c(OC)c(OC)c2)cc1O [PHENSTATIN] |  |  |  | IC50 [3]: 2.5 µM
7 |  | COc1cc(/C(=N/N)c2ccc3ccccc3c2)cc(OC)c1OC |  |  | 10 | inhibition (Bos taurus [2]): 0%
8 | 0% | COc1cc(/C(=N\NC(C)=O)c2ccc3ccccc3c2)cc(OC)c1OC |  |  |  | 
9 | 4% | CO/N=C(/c1cc(OC)c(OC)c(OC)c1)c1ccc2ccccc2c1 |  |  | 1 | 
10 |  | COc1ccc(/C(=N/O)c2ccc3ccccc3c2)c(OC)c1OC | 0.4 | > 10 µM | 1 | inhibition (Bos taurus [2]): 0%; IC50 (A549; Homo sapiens, A549, 72 h): 10 µM
11 |  | CN/N=C(/c1cc(OC)c(OC)c(OC)c1)c1ccc2ccccc2c1 |  |  |  | inhibition (Bos taurus [2]): 31%
12 | 0% | COc1ccc(/C(=N\NC(C)=O)c2ccc3ccccc3c2)c(OC)c1OC |  |  |  | 
13 |  | COc1cc(C(O)c2ccc3ccccc3c2)cc(OC)c1OC (stereo unspecified) |  |  |  | inhibition (Bos taurus [4]): 0%
14 | 10% and 5% | COc1cc(C(OC(C)=O)c2ccc3ccccc3c2)cc(OC)c1OC (stereo unspecified) |  | 1.2 µM and > 10 µM |  | IC50 (HeLa; hela): 10 µM and 3.8 µM
15 |  | COc1cc(C(=O)c2ccc3ccccc3c2)cc(OC)c1OC |  | 0.043 µM |  | IC50 [3]: 1.1 µM
16 | 0.25% and 4% | COc1ccc(C(=O)c2ccc3ccccc3c2)c(OC)c1OC |  | 1.7 µM and > 10 µM |  | IC50 (HeLa; hela): 4 µM
17 | 0% | COc1ccc(C(O)c2ccc3ccccc3c2)c(OC)c1OC (stereo unspecified) | 10 | > 10 µM |  | IC50 (A549; Homo sapiens, A549, 72 h): 10 µM
18 | 0% | COc1ccc(/C(=N\N)c2ccc3ccccc3c2)c(OC)c1OC |  |  |  | 
19 | 0% | COc1ccc(/C(=N\OC(C)=O)c2ccc3ccccc3c2)c(OC)c1OC | 1.2 | > 10 µM | 10 | IC50 (A549; Homo sapiens, A549, 72 h): 10 µM; IC50 (HT-29; ht-29): > 10 µM
20 | 15% | COc1cc(/C(=N\OC(=O)OC(C)(C)C)c2ccc3ccccc3c2)cc(OC)c1OC |  |  | 10 | IC50 (HT-29; ht-29): > 10 µM
21 |  | COc1ccc(/C(=N\OC(=O)OC(C)(C)C)c2ccc3ccccc3c2)c(OC)c1OC |  |  | 10 | IC50 (HT-29; ht-29): > 10 µM
22 | 0% | COc1cc(C(c2ccc3ccccc3c2)n2ccnc2)cc(OC)c1OC (stereo unspecified) |  |  | 10 | IC50 (HT-29; ht-29): > 10 µM
23 | 3% | COc1ccc(C(C)(O)c2ccc3ccccc3c2)c(OC)c1OC (stereo unspecified) | 1 |  |  | IC50 (A549; Homo sapiens, A549, 72 h): 10 µM

Row | Structure (SMILES) | inhibition (Bos taurus [1]) | IC50 (HeLa; Homo sapiens, HeLa, 72 h) [µM] | IC50 (A549; a549) | IC50 (HT-29; Homo sapiens, HT-29, 72 h) [µM] | further results
24 | COc1ccc(/C=C\c2cc(OC)c(OC)c(OC)c2)cc1O [COMBRETASTATIN A4] | 100% | 2.7 |  |  | IC50 [3]: 3 µM
